pIC50: −log10 of the molar value. ≈ marks a conversion by molar mass, not a printed value. Calls of active or inactive are those of the source. No cut-off for these calls is given here.
Tests used:
[1] = tested on: Toxoplasma gondii; test: Antiparasitic activity against yellow fluorescent protein expressing Toxoplasma gondii 2F-1 infected in HFF treated immediately after infection measured after 48 hrs; format: functional, organism-based; settings: 2F-1, 48 h
[2] = tested on: Toxoplasma gondii; test: Antiparasitic activity against yellow fluorescent protein expressing Toxoplasma gondii 2F-1 treated 6 hrs after infection for 42 hrs followed by reinoculated into fresh HFF monolayers measured after 48 hrs; format: functional, organism-based
Method in brief: (§1)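 Two-cycle protocol in HFF at 37 °C, 5% CO2, DMEM with 10% FBS. "0h": compound added with parasites, 48 h. "6h": parasites pre-incubated 6 h, uninvaded parasites removed, fresh medium with compound added, 42 h. Released tachyzoites were then harvested, purified and inoculated into fresh HFF without compound for the 2nd cycle. At least triplicate.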

[3] = tested on: HFF; test: Cytotoxicity against HFF after 48 hrs by MTS assay; format: cell-based; settings: human
Method in brief: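 Low-passage HFF seeded in 96-well plates and incubated 24h at 37 °C, then exposed to varying macrolide concentrations for 2 days; medium replaced with fresh medium plus MTS, 4h at 37 °C, absorbance 490 nm; CC50 = dose reducing viability by 50%.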

[4] = tested on: Bacillus subtilis; test: Antibacterial activity against Bacillus subtilis; format: functional
[5] = tested on: Toxoplasma gondii; test: Antiparasitic activity against yellow fluorescent protein expressing Toxoplasma gondii 2F-1 infected in HFF treated 6 hrs after infection measured after 48 hrs; format: functional, organism-based
[6] = tested on: Toxoplasma gondii; test: Antiparasitic activity against green fluorescent protein expressing […] deficient Toxoplasma gondii RH infected in HFF assessed as decrease in density of parasitophorous vacuoles at 10 uM treated immediately after infection measured after 24 hrs by microscopic analysis; format: functional, organism-based
Method in brief: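 GFP T. gondii RHΔhxgprt in HFF, compound (10 μM) added either with the inoculum ("0h") or after 6 h pre-infection and washing ("6h"); vacuoles per microscope field scored at 24 h, at least 20 random fields from each of three experiments.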

[7] = tested on: Toxoplasma gondii; test: Antiparasitic activity against yellow fluorescent protein expressing Toxoplasma gondii 2F-1 treated immediately after infection for 48 hrs followed by reinoculated into fresh HFF monolayers measured after 48 hrs; format: functional, organism-based; settings: 2F-1, 48 h; method in brief: as §1
[8] = tested on: Toxoplasma gondii; test: Antiparasitic activity against Toxoplasma gondii 2F-1 expressing yellow fluorescent protein infected in HFF after 4 days; format: functional, organism-based; settings: 2F-1, 96 h
[9] = tested on: Toxoplasma gondii; test: Antiparasitic activity against green fluorescent protein expressing hwgprt deficient Toxoplasma gondii RH infected in HFF assessed as reduction of ycf24/UPRT genes copy number ratio at 1 uM treated for 48 hrs after 6 hrs infection followed by reinoculated into fresh HFF monolayers measured after 48 hrs by RT-PCR analysis; format: functional
[10] = tested on: Toxoplasma gondii; test: Antiparasitic activity against green fluorescent protein expressing […] deficient Toxoplasma gondii RH infected in HFF assessed as reduction of ycf24/UPRT genes copy number ratio at 1 uM treated for 48 hrs immediately after infection followed by reinoculated into fresh HFF monolayers measured after 48 hrs by RT-PCR analysis; format: functional
Method in brief: (§2)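 Tachyzoites were seeded on confluent HFF in 6-well plates at 2×10^5 per well, in DMEM with 10% FBS and 1% PS at 37 °C, 5% CO2. Harvested tachyzoites were reinoculated into fresh HFF without drug for a second cycle. Parasites were pelleted by centrifugation and the plastid ycf24 to nuclear UPRT copy ratio was read by qPCR (40 cycles, 94 °C 3 s / 60 °C 30 s). At least triplicate.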

[11] = tested on: Toxoplasma gondii; test: Antiparasitic activity against clindamycin-resistant Toxoplasma gondii 4 infected in HFF assessed as reduction of ycf24/UPRT genes copy number ratio at 1 uM treated for 48 hrs immediately after infection followed by reinoculated into fresh HFF monolayers measured after 48 hrs by RT-PCR analysis; format: functional; method in brief: as §2
[12] = tested on: Toxoplasma gondii; test: Antiparasitic activity against clindamycin-resistant Toxoplasma gondii 4 infected in HFF assessed as reduction of ycf24/UPRT genes copy number ratio at 1 uM treated for 48 hrs after 6 hrs infection followed by reinoculated into fresh HFF monolayers measured after 48 hrs by RT-PCR analysis; format: functional

## CC[C@H]1OC(=O)[C@H](C)[C@@H](O[C@H]2C[C@@](C)(OC)[C@@H](O)[C@H](C)O2)[C@H](C)[C@@H](O[C@@H]2O[C@H](C)C[C@H](N(C)C)[C@H]2O)[C@](C)(O)C[C@@H](C)CN(Cc2ccc(F)cc2)[C@H](C)[C@@H](O)[C@]1(C)O
[1]
  pIC50: 5.22
[2]
  pIC50: 6.15
[3]
  CC50: 31 µM
[4]
  MIC: 0.3 µM (≈ 0.253 µg/mL)
[5]
  pIC50: 5.05
[6]
  Activity: Active
[7]
  pIC50: 6.30

## CC[C@H]1OC(=O)[C@H](C)[C@@H](O[C@H]2C[C@@](C)(OC)[C@@H](O)[C@H](C)O2)[C@H](C)[C@@H](O[C@@H]2O[C@H](C)C[C@H](N(C)C)[C@H]2O)[C@](C)(O)C[C@@H](C)CN(Cc2ccc(C)cc2)[C@H](C)[C@@H](O)[C@]1(C)O
[1]
  pIC50: 5.30
[2]
  pIC50: 6.15
[3]
  CC50: 38 µM
[4]
  MIC: 0.3 µM (≈ 0.252 µg/mL)
[5]
  pIC50: 5.05
[6]
  Activity: Active
[7]
  pIC50: 6.22

## CC[C@H]1OC(=O)[C@H](C)[C@@H](O[C@H]2C[C@@](C)(OC)[C@@H](O)[C@H](C)O2)[C@H](C)[C@@H](O[C@@H]2O[C@H](C)C[C@H](N(C)C)[C@H]2O)[C@](C)(OC)C[C@@H](C)CN(Cc2ccccc2)[C@H](C)[C@@H](O)[C@]1(C)O
[1]
  pIC50: 5.15
[2]
  pIC50: 5.40
[3]
  CC50: 13 µM
[4]
  MIC: 0.3 µM (≈ 0.252 µg/mL)
[5]
  pIC50: 5.00
[8]
  pIC50: 5.70
[7]
  pIC50: 5.30

## C=CCO[C@]1(C)C[C@@H](C)CN(C(=O)NCC)[C@H](C)[C@@H](O)[C@](C)(O)[C@@H](CC)OC(=O)[C@H](C)[C@@H](O[C@H]2C[C@@](C)(OC)[C@@H](O)[C@H](C)O2)[C@H](C)[C@H]1O[C@@H]1O[C@H](C)C[C@H](N(C)C)[C@H]1O
[3]
  CC50: 90 µM
[4]
  MIC: 5 µM (≈ 4.23 µg/mL)
[8]
  pIC50: 4.48

## CCc1nc(N)nc(N)c1-c1ccc(Cl)cc1 [PYRIMETHAMINE]
[9]
  Ratio: 22
[10]
  Ratio: 29
[11]
  Ratio: 27
[12]
  Ratio: 23

## CC[C@H]1OC(=O)[C@H](C)[C@@H](O[C@H]2C[C@@](C)(OC)[C@@H](O)[C@H](C)O2)[C@H](C)[C@@H](O[C@@H]2O[C@H](C)C[C@H](N(C)C)[C@H]2O)[C@](C)(OC)C[C@@H](C)CN[C@H](C)[C@@H](O)[C@]1(C)O
[3]
  CC50: 460 µM
[4]
  MIC: 2.5 µM (≈ 1.87 µg/mL)
[8]
  pIC50: 3.97

## CC[C@H]1OC(=O)[C@H](C)[C@@H](O[C@H]2C[C@@](C)(OC)[C@@H](O)[C@H](C)O2)[C@H](C)[C@@H](O[C@@H]2O[C@H](C)C[C@H](N(C)C)[C@H]2O)[C@](C)(O)C[C@@H](C)CN(C(=O)NCc2ccccc2)[C@H](C)[C@@H](O)[C@]1(C)O
[3]
  CC50: 222 µM
[4]
  MIC: 1.2 µM (≈ 1.04 µg/mL)
[8]
  pIC50: 4.92

## CC[C@H]1OC(=O)[C@H](C)[C@@H](O[C@H]2C[C@@](C)(OC)[C@@H](O)[C@H](C)O2)[C@H](C)[C@@H](O[C@@H]2O[C@H](C)C[C@H](N(C)C)[C@H]2O)[C@](C)(O)C[C@@H](C)CN(CCCc2ccccc2)[C@H](C)[C@@H](O)[C@]1(C)O
[1]
  pIC50: 5.40
[2]
  pIC50: 6.22
[3]
  CC50: 33 µM
[4]
  MIC: 0.6 µM (≈ 0.512 µg/mL)
[5]
  pIC50: 5.10
[6]
  Activity: Active
[7]
  pIC50: 6.22

## C=CCN1C[C@H](C)C[C@@](C)(O)[C@H](O[C@@H]2O[C@H](C)C[C@H](N(C)C)[C@H]2O)[C@@H](C)[C@H](O[C@H]2C[C@@](C)(OC)[C@@H](O)[C@H](C)O2)[C@@H](C)C(=O)O[C@H](CC)[C@@](C)(O)[C@H](O)[C@H]1C
[3]
  CC50: 103 µM
[4]
  MIC: 0.3 µM (≈ 0.233 µg/mL)
[8]
  pIC50: 4.89

## CC[C@H]1OC(=O)[C@H](C)[C@@H](O[C@H]2C[C@@](C)(OC)[C@@H](O)[C@H](C)O2)[C@H](C)[C@@H](O[C@@H]2O[C@H](C)C[C@H](N(C)C)[C@H]2O)[C@](C)(O)C[C@@H](C)/C(=N\OC)[C@H](C)[C@@H](O)[C@]1(C)O
[3]
  CC50: 22 µM
[4]
  MIC: 0.04 µM (≈ 0.0305 µg/mL)
[8]
  pIC50: 4.85

## CCCO/N=C1\[C@H](C)C[C@@](C)(O)[C@H](O[C@@H]2O[C@H](C)C[C@H](N(C)C)[C@H]2O)[C@@H](C)[C@H](O[C@H]2C[C@@](C)(OC)[C@@H](O)[C@H](C)O2)[C@@H](C)C(=O)O[C@H](CC)[C@@](C)(O)[C@H](O)[C@H]1C
[3]
  CC50: 7 µM
[4]
  MIC: 0.04 µM (≈ 0.0316 µg/mL)
[8]
  pIC50: 5.80

## C=CCO[C@]1(C)C[C@@H](C)CN(C(=O)NCc2ccccc2)[C@H](C)[C@@H](O)[C@](C)(O)[C@@H](CC)OC(=O)[C@H](C)[C@@H](O[C@H]2C[C@@](C)(OC)[C@@H](O)[C@H](C)O2)[C@H](C)[C@H]1O[C@@H]1O[C@H](C)C[C@H](N(C)C)[C@H]1O
[3]
  CC50: 28 µM
[4]
  MIC: 1.5 µM (≈ 1.36 µg/mL)
[8]
  pIC50: 5.22

## C=CCO[C@]1(C)C[C@@H](C)CN(CC=C)[C@H](C)[C@@H](O)[C@](C)(O)[C@@H](CC)OC(=O)[C@H](C)[C@@H](O[C@H]2C[C@@](C)(OC)[C@@H](O)[C@H](C)O2)[C@H](C)[C@H]1O[C@@H]1O[C@H](C)C[C@H](N(C)C)[C@H]1O
[3]
  CC50: 38 µM
[4]
  MIC: 5 µM (≈ 4.08 µg/mL)
[8]
  pIC50: 4.92

## CC[C@H]1OC(=O)[C@H](C)[C@@H](O[C@H]2C[C@@](C)(OC)[C@@H](O)[C@H](C)O2)[C@H](C)[C@@H](O[C@@H]2O[C@H](C)C[C@H](N(C)C)[C@H]2O)[C@](C)(O)C[C@@H](C)CN(CC2CCCCC2)[C@H](C)[C@@H](O)[C@]1(C)O
[1]
  pIC50: 5.15
[2]
  pIC50: 6.22
[3]
  CC50: 36 µM
[4]
  MIC: 0.3 µM (≈ 0.249 µg/mL)
[5]
  pIC50: 4.92
[6]
  Activity: Active
[7]
  pIC50: 6.22

## CCNC(=O)N1C[C@H](C)C[C@@](C)(OC)[C@H](O[C@@H]2O[C@H](C)C[C@H](N(C)C)[C@H]2O)[C@@H](C)[C@H](O[C@H]2C[C@@](C)(OC)[C@@H](O)[C@H](C)O2)[C@@H](C)C(=O)O[C@H](CC)[C@@](C)(O)[C@H](O)[C@H]1C
[3]
  CC50: 409 µM
[4]
  MIC: 10 µM (≈ 8.2 µg/mL)
[8]
  pIC50: 4.23

## CCCN1C[C@H](C)C[C@@](C)(OC)[C@H](O[C@@H]2O[C@H](C)C[C@H](N(C)C)[C@H]2O)[C@@H](C)[C@H](O[C@H]2C[C@@](C)(OC)[C@@H](O)[C@H](C)O2)[C@@H](C)C(=O)O[C@H](CC)[C@@](C)(O)[C@H](O)[C@H]1C
[3]
  CC50: 106 µM
[4]
  MIC: 1.2 µM (≈ 0.949 µg/mL)
[8]
  pIC50: 4.70

## CC[C@H]1OC(=O)[C@H](C)[C@@H](O[C@H]2C[C@@](C)(OC)[C@@H](O)[C@H](C)O2)[C@H](C)[C@@H](O[C@@H]2O[C@H](C)C[C@H](N(C)C)[C@H]2O)[C@](C)(O)C[C@@H](C)CN[C@H](C)[C@@H](O)[C@]1(C)O
[3]
  CC50: 386 µM
[4]
  MIC: 1.2 µM (≈ 0.882 µg/mL)
[8]
  pIC50: 4.19

## C=CCO[C@]1(C)C[C@@H](C)CN(Cc2ccccc2)[C@H](C)[C@@H](O)[C@](C)(O)[C@@H](CC)OC(=O)[C@H](C)[C@@H](O[C@H]2C[C@@](C)(OC)[C@@H](O)[C@H](C)O2)[C@H](C)[C@H]1O[C@@H]1O[C@H](C)C[C@H](N(C)C)[C@H]1O
[1]
  pIC50: 5.15
[2]
  pIC50: < 5.00
[3]
  CC50: 14 µM
[4]
  MIC: 6 µM (≈ 5.19 µg/mL)
[5]
  pIC50: < 5.00
[8]
  pIC50: 5.30
[7]
  pIC50: 5.00

— ChEMBL document CHEMBL1772948, “Chemistry and biology of macrolide antiparasitic agents” (J Med Chem, 2011)
